Experimental data reported in ChEMBL document CHEMBL2407055, “4-Substituted 2-Hydroxyisoquinoline-1,3(2H,4H)-diones as a Novel Class of HIV-1 Integrase Inhibitors” (ACS Med Chem Lett, 2013).
In brackets after ≈: the same amount, converted by molar mass.

Assays:
[1] = Therapeutic index, ratio of CC50 for human MT4 cells to EC50 for HIV1 3B; format: cell-based; conditions: read-out: Ratio CC50/EC50
Method in brief: (§1)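 Anti-HIV-1 activity was measured in MT-4 cells. EC50 is the concentration that cuts HIV-1-induced cytopathic effect by 50%. CC50 is the concentration that lowers MT-4 cell viability by 50%. The therapeutic index is CC50/EC50.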

[2] = molecular target: Human immunodeficiency virus type 1 reverse transcriptase (Human immunodeficiency virus 1, UniProt Q72547); assay: Inhibition of HIV1 recombinant reverse transcriptase RNase H activity after 10 mins
Method in brief: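 In vitro assay of RT-associated RNase H function. IC50 is the concentration giving 50% inhibition of RNase H activity.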

[3] = molecular target: T1, Human immunodeficiency virus type 1 integrase (Human immunodeficiency virus 1, UniProt Q7ZJM1); assay: Inhibition of strand transfer activity of HIV1 integrase using pre-cleaved oligonucleotide as substrate after 1 hr by ELISA
[4] = molecular target: Human immunodeficiency virus type 1 integrase (Human immunodeficiency virus 1) (UniProt Q7ZJM1); assay: Ratio of IC50 for strand transfer activity of HIV1 integrase to IC50 for HIV1 integrase overall inhibition
[5] = Cytotoxicity against human MT4 cells by MTT assay; format: cell-based; method in brief: as §1
[6] = test system: Human immunodeficiency virus 1; assay: Antiviral activity against HIV1 3B infected in human MT4 cells assessed as inhibition of virus-induced cytopathic effect by MTT assay; format: functional, organism-based; conditions: Human immunodeficiency virus 1, 3B; method in brief: as §1
[7] = molecular target: T1, Human immunodeficiency virus type 1 integrase; assay: Inhibition of HIV1 integrase overall inhibition using 5'-digoxigenin-labeled 5'-GACCCTTTTAGTCAGTGTGGAAAATCTCTAGCAGT-3' as substrate after 1 hr by ELISA
[8] = molecular target: T1, Human immunodeficiency virus type 1 integrase; assay: Inhibition of 3'-processing activity of HIV1 integrase using 32P-5'-TGTGGAAAATCTCTAGCAGT-3' and 5'-ACTGCTAGAGATTTTCCACA-3' as substrate after 1 hr by ELISA
[9] = molecular target: T1, Human immunodeficiency virus type 1 integrase; assay: Inhibition of HIV1 integrase binding to LEDGF
[10] = Aqueous solubility of the compound in PBS at pH 7.4; format: physicochemical
[11] = Protein binding in human plasma; format: ADME, cell-free; conditions: read-out: PPB
[12] = n-octanol-PBS partition coefficient, log D of the compound at pH 7.4; format: physicochemical

Chain of Human immunodeficiency virus type 1 integrase (Human immunodeficiency virus 1) (Q7ZJM1 as listed by the source): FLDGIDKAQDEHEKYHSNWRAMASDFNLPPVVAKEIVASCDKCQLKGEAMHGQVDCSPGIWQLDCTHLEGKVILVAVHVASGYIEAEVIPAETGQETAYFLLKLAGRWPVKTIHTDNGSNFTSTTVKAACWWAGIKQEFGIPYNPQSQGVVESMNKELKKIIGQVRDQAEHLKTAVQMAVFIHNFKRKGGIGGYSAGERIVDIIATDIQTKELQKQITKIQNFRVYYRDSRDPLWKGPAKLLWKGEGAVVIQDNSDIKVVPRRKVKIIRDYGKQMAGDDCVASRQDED
T1 sequence (Q7ZJM1 whole entry): as the sequence (Q7ZJM1 as listed by the source) above

COc1ccc(CNC(=O)C2C(=O)N(O)C(=O)c3ccccc32)c(OC)c1 (stereo not given) gave a selectivity ratio [1] of 6.5, an IC50 [2] of 630 nM and an IC50 [3] of 254 nM. It also gave a Ratio IC50 [4] of 10, a CC50 [5] of 60400 nM and an EC50 [6] of 9240 nM. It also gave an IC50 [7] of 35 nM.
For CN1C(=O)c2ccccc2C(C(=O)NCc2ccc(F)cc2)C1=O (stereo not given), the IC50 [3] was > 250000 nM, the CC50 [5] was > 250000 nM and the EC50 [6] was > 250000 nM. The IC50 [7] was > 250000 nM.
O=C(Nc1ccc(F)cc1)C1C(=O)N(O)C(=O)c2ccccc21 (stereo not given) gave a selectivity ratio [1] of 65.4, an IC50 [3] of 1120 nM and a CC50 [5] of 114000 nM. The EC50 [6] was 1750 nM and the IC50 [7] was 800 nM.
For COc1ccc(CCNC(=O)C2C(=O)N(O)C(=O)c3ccccc32)cc1OC (stereo not given), the selectivity ratio [1] was > 1.8, the IC50 [2] was 3850 nM and the IC50 [3] was 126 nM. For the same compound, the CC50 [5] was > 125000 nM, the EC50 [6] was 70800 nM and the IC50 [7] was 495 nM.
O=C(NCCc1ccc(O)c(O)c1)C1C(=O)N(O)C(=O)c2ccccc21 (stereo not given) gave an IC50 [2] of 130 nM, an IC50 [3] of 296 nM and a CC50 [5] of 63000 nM. The EC50 [6] was > 63000 nM and the IC50 [7] was 673 nM.
For O=C(NCc1ccc(F)cc1)C1C(=O)N(O)C(=O)c2ccccc21 (stereo not given), the selectivity ratio [1] was 86.3, the IC50 [2] was 360 nM and the IC50 [8] was 60 nM. For the same compound, the IC50 [9] was > 100000 nM, the IC50 [3] was 99 nM and the CC50 [5] was 202000 nM. It also gave a solubility [10] of 190 µM (≈ 62.4 µg/mL), an EC50 [6] of 2340 nM and a fraction unbound [11] of 0.001. For the same compound, the IC50 [7] was 56 nM and the logD [12] was 0.56.
COc1ccc(CNC(=O)C2C(=O)N(O)C(=O)c3ccccc32)cc1 (stereo not given) gave a selectivity ratio [1] of 6.7, an IC50 [3] of 1030 nM and a CC50 [5] of 118000 nM. For the same compound, the EC50 [6] was 17600 nM and the IC50 [7] was 1190 nM.
With O=C(NCc1ccc(O)cc1O)C1C(=O)N(O)C(=O)c2ccccc21 (stereo not given) the selectivity ratio [1] was > 16, the IC50 [2] was 520 nM and the IC50 [8] was 2350 nM. The IC50 [3] was 572 nM, the Ratio IC50 [4] was 10 and the CC50 [5] was > 125000 nM. The EC50 [6] was 7940 nM and the IC50 [7] was 35 nM.
O=C(Nc1cccc(F)c1)C1C(=O)N(O)C(=O)c2ccccc21 (stereo not given) gave a selectivity ratio [1] of 25.9, an IC50 [2] of 7310 nM and an IC50 [3] of 110 nM. It also gave a Ratio IC50 [4] of 10, a CC50 [5] of 64000 nM and an EC50 [6] of 2470 nM. It also gave an IC50 [7] of 10 nM.
Work on O=C(NCc1ccc(O)c(O)c1)C1C(=O)N(O)C(=O)c2ccccc21 (stereo not given) yielded an IC50 [2] of 900 nM, an IC50 [3] of 258 nM and a CC50 [5] of 11000 nM. The EC50 [6] was > 11000 nM and the IC50 [7] was 205 nM.
For COc1ccc(CNC(=O)C2C(=O)N(O)C(=O)c3ccccc32)cc1OC (stereo not given), the IC50 [3] was 307 nM, the CC50 [5] was 125000 nM and the EC50 [6] was > 125000 nM. The IC50 [7] was 235 nM.
With O=C(NCCc1ccc(F)cc1)C1C(=O)N(O)C(=O)c2ccccc21 (stereo not given) the selectivity ratio [1] was 24, the IC50 [3] was 200 nM and the CC50 [5] was 124000 nM. It also gave an EC50 [6] of 5080 nM and an IC50 [7] of 30 nM.
O=C(NCc1ccccc1)C1C(=O)N(O)C(=O)c2ccccc21 (stereo not given) showed a selectivity ratio [1] of 41.7, an IC50 [3] of 30 nM and a CC50 [5] of 130000 nM. The EC50 [6] was 3120 nM and the IC50 [7] was 80 nM.
For CN(C(=O)C1C(=O)N(O)C(=O)c2ccccc21)c1ccccc1 (stereo not given), the IC50 [3] was 5600 nM, the CC50 [5] was 107000 nM and the EC50 [6] was > 107000 nM. For the same compound, the IC50 [7] was 5210 nM.
For O=C(Nc1ccccc1)C1C(=O)N(O)C(=O)c2ccccc21 (stereo not given), the selectivity ratio [1] was 21.3, the IC50 [3] was 730 nM and the CC50 [5] was 106000 nM. For the same compound, the EC50 [6] was 4950 nM and the IC50 [7] was 310 nM.
For Cc1nnc(C(=O)NC(C)(C)c2nc(C(=O)NCc3ccc(F)cc3)c(O)c(=O)n2C)o1, the CC50 [5] was > 8000 nM.
In the case of O=C1NC(=O)C(C(=O)NCc2ccc(F)cc2)c2ccccc21 (stereo not given), the IC50 [3] is reported as 79000 nM, the CC50 [5] is reported as > 250000 nM and the EC50 [6] is reported as > 250000 nM. It also gave an IC50 [7] of 199000 nM.
With Cc1ccc(CNC(=O)C2C(=O)N(O)C(=O)c3ccccc32)cc1 (stereo not given) the selectivity ratio [1] was > 22, the IC50 [2] was 14000 nM and the IC50 [3] was 84 nM. The CC50 [5] was > 125000 nM, the EC50 [6] was 5700 nM and the IC50 [7] was 76 nM.
With COc1ccc(NC(=O)C2C(=O)N(O)C(=O)c3ccccc32)cc1Cl (stereo not given) the selectivity ratio [1] was 3.7, the IC50 [2] was 16600 nM and the IC50 [8] was 1580 nM. The IC50 [3] was 277 nM, the Ratio IC50 [4] was 10 and the CC50 [5] was 12300 nM. For the same compound, the EC50 [6] was 3340 nM and the IC50 [7] was 20 nM.
